Results published in ChEMBL document CHEMBL1795208 (J Med Chem, 2011).
Active and inactive are the calls of the source. No cut-off for these calls is given here.

Assays:
SK-BR-3 [1] = assay: Antiproliferative activity against human SKBR3 cells expressing HER2 after 72 hrs by MTS/PMS assay; assay type: functional, cell-based; conditions: SK-BR-3, 72 h
In short: (§1)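 Cells kept in Advanced DMEM/F12 (1:1) with non-essential amino acids, 2 mM L-glutamine, penicillin, streptomycin and 10% FBS at 37 °C, 5% CO2. Seeded at 2000/well, attached overnight. Compound added in DMSO across a concentration range (1% DMSO final) for 72 h. Viable cells read by MTS/PMS and normalized to 1% DMSO controls (100%). IC50 taken from separate triplicate experiments.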

MCF7 = assay: Antiproliferative activity against human MCF7 cells expressing estrogen receptor after 72 hrs by MTS/PMS assay; assay type: functional, cell-based; conditions: MCF7, 72 h; in short: as §1
SK-BR-3 [2] = assay: Ratio of novobiocin IC50 to compound IC50 for human SKBR3 cells expressing HER2; assay type: functional
[3] = target: T1, Heat shock protein HSP90 (Homo sapiens) (UniProt P07900+P08238); assay: Inhibition of Hsp90 in human MCF7 cells assessed as Akt degradation after 24 hrs by Western blot analysis; assay type: cell-based
In short: (§2)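 MCF-7 cells grown as for proliferation and treated with compound at various concentrations, GDA, or DMSO vehicle (1% DMSO final) for 24 h. Lysed in RIPA with 1 mM PMSF, 2 mM orthovanadate and protease inhibitors on ice for 1 h, then clarified at 14000g. Protein measured by BCA. 20 µg run reducing, transferred to nitrocellulose and probed with specific antibodies.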

[4] = target: T1, Heat shock protein HSP90 (Homo sapiens); assay: Inhibition of Hsp90 in human MCF7 cells assessed as Her2 degradation at IC50 concentration after 24 hrs by Western blot analysis; assay type: cell-based
[5] = Antiproliferative activity against human androgen-independent PC3MM2 cells after 72 hrs by MTS/PMS assay; assay type: functional, cell-based; conditions: PC3MM2, 72 h; in short: as §1
[6] = target: T1, Heat shock protein HSP90 (Homo sapiens); assay: Inhibition of Hsp90 in human MCF7 cells assessed as Akt degradation at IC50 concentration after 24 hrs by Western blot analysis; assay type: cell-based
[7] = target: T1, Heat shock protein HSP90 (Homo sapiens); assay: Inhibition of Hsp90 in human MCF7 cells assessed as Raf1 degradation after 24 hrs by Western blot analysis; assay type: cell-based; in short: as §2
[8] = target: T1, Heat shock protein HSP90 (Homo sapiens); assay: Inhibition of Hsp90 in human MCF7 cells assessed as Raf1 degradation at IC50 concentration after 24 hrs by Western blot analysis; assay type: cell-based
[9] = target: T1, Heat shock protein HSP90 (Homo sapiens); assay: Inhibition of Hsp90 in human MCF7 cells assessed as Her2 degradation after 24 hrs by Western blot analysis; assay type: cell-based; in short: as §2

SMILES	IC50 (SK-BR-3 [1]) [µM]	IC50 (MCF7) [µM]	Ratio IC50 (SK-BR-3 [2])	inhibition [3]	inhibition [4]	IC50 [5] [µM]	inhibition [6]	inhibition [7]	inhibition [8]	inhibition [9]
COc1cccc(-c2cc(C(=O)Nc3cc4ccc(O[C@H]5OCC[C@@H](O)[C@H]5O)c(OC)c4oc3=O)ccc2OC)c1	11.1	10.8	500							
COc1cc2cc(NC(=O)c3ccc(OC(C)=O)c(CC=C(C)C)c3)c(=O)oc2c(C)c1OCCCN(C)C	0.36	0.7		Dose-dependent effect	Active	1.46	Active	Dose-dependent effect	Active	Dose-dependent effect
COc1cccc(-c2cc(C(=O)Nc3cc4cc(OC)c(O[C@@H]5OC[C@@H]6OC(=O)O[C@H]56)c(C)c4oc3=O)ccc2OC)c1			500							
COc1cc2cc(NC(=O)c3ccc(O)c(CC=C(C)C)c3)c(=O)oc2c(C)c1OC1CCN(C)CC1	0.42	0.54		Dose-dependent effect	Active	2.26	Active	Dose-dependent effect	Active	Dose-dependent effect
